The values that follow come from ChEMBL document CHEMBL3580541, “Mebamamides A and B, Cyclic Lipopeptides Isolated from the Green Alga Derbesia marina” (J Nat Prod, 2015).

Test [1] deals with HL-60. Briefly: Induction of human HL60 cell phagocytotic activity at 16 nM after 48 hrs by trypan based fluorescent microscopy. The test is classed as functional. The essentials: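 HL60 cells were seeded at 2 × 10^4 cells/well. FITC-conjugated latex beads and agent were added together, with TPA at 16 nM as the reference, and cells were incubated for 48 h. Uptake was assessed by fluorescence microscopy using a commercial phagocytosis kit run per the manufacturer's protocol.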

The subject of test [2] is HL-60. The test is described as follows: Induction of human HL60 cell differentiation into macrophages at 16 nM after 72 hrs by May-Giemsa staining based microscopy. It is filed as functional. The procedure, abridged: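 HL60 cells were grown in RPMI with 10% heat-inactivated FBS, penicillin/streptomycin, amphotericin and L-glutamine at 37 °C in 5% CO2. They were seeded at 2 × 10^4 cells/well and treated for 72 h. Cells were washed once in PBS, stained with May–Giemsa, and examined by light microscopy for macrophage-like morphology.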

Test [3] concerns HeLa. The test is described as follows: Cytotoxicity against human HeLa cells after 72 hrs by Trypan blue dye exclusion assay. It is filed as functional, cell-based. To be noted: in the assay text read “MTT assay” for “Trypan blue dye exclusion assay”. The essentials:
(§1)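 MTT read-out of proliferation. HeLa cells were grown in supplemented DMEM with 10% heat-inactivated FBS, seeded at 2 × 10^4 cells/well and cultured overnight. HL60 cells were grown in supplemented RPMI with 10% FBS and seeded at 1 × 10^5 cells/well. Compounds were added at 0.1−100 μM and incubated 72 h at 37 °C, 5% CO2.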
For orientation: Tetrazolium dyes change colour on reduction, which living cells bring about.

Test [4] concerns HL-60. The test is described as follows: Induction of cell adhesion in human HL60 cells at 100 uM measured upto 72 hrs by hemocytometry. The test is classed as functional, cell-based. The procedure, abridged: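 HL60 cells were seeded at 1 × 10^5 cells/well in 200 μL medium and given 100 μM compound; TPA at 16 nM served as comparator. Both fractions were counted by hemocytometer. Means ± SD of quadruplicate determinations.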

Test [5] deals with HL-60. The test is described as follows: Cytotoxicity against human HL60 cells after 72 hrs by Trypan blue dye exclusion assay. It is filed as functional, cell-based. To be noted: HL-60, 72 h, in the assay text read “MTT assay” for “Trypan blue dye exclusion assay”. The procedure, abridged: as §1
The test system of test [6] is HL-60. Briefly: Induction of human HL60 cell phagocytotic activity at 100 uM after 48 hrs by trypan based fluorescent microscopy. The test is classed as functional. The procedure, abridged:
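Phagocytosis was run with a commercial kit. HL60 cells were seeded at 2 × 10^4 cells/well in 200 μL medium, given 20 μL FITC-conjugated latex bead suspension plus 100 μM compound or 16 nM TPA, incubated 48 h and examined by fluorescence microscopy.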

For test [7], the system named is HeLa. The test is described as follows: Cytotoxicity against human HeLa cells at 100 uM after 72 hrs by Trypan blue dye exclusion assay. It is filed as functional, cell-based. Particulars: in the assay text read “MTT assay” for “Trypan blue dye exclusion assay”. The essentials:
as §1

For test [8], the system named is HL-60. The test is described as follows: Induction of human HL60 cell differentiation into macrophages at 100 uM after 72 hrs by May-Giemsa staining based microscopy. The test is classed as functional. The essentials:
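Differentiation was judged by morphology. HL60 cells were seeded at 2 × 10^4 cells/well in 200 μL medium, treated 72 h with 100 μM compound or 16 nM TPA, washed once in PBS, stained with May−Giemsa and examined by light microscopy.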

The test system of test [9] is HL-60. Briefly: Cytotoxicity against human HL60 cells at 100 uM after 72 hrs by Trypan blue dye exclusion assay. It is filed as functional, cell-based. The procedure, abridged: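 HL60 cells were seeded at 1 × 10^5 cells/well in 24-well plates and exposed to 100 μM compound for 72 h. They were then stained with 0.8 mg/mL trypan blue. Viability was determined by counting stained (dead) cells.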

The source made the active and inactive calls. The rule behind the calls is not given here.

For the compound `CCCCCCCCCCCCCC(=O)O[C@@H]1[C@@H](C)[C@@]2(O)[C@@H](C=C(CO)C[C@]3(O)C(=O)C(C)=C[C@@H]23)[C@@H]2C(C)(C)[C@]12OC(C)=O`, the result in the test on HL-60 [1] and in the test on HL-60 [2] was Active.

As usually defined, the IC50 is the concentration at which inhibition is half-maximal. A higher IC50 goes with a need for much substance. In the case of `CC(=O)O[C@@H](CCCC[C@@H](O)CC(=O)N[C@H](CO)C(=O)N[C@@H](CC(C)C)C(=O)N1CCC[C@H]1C(=O)N[C@H](C)C(=O)N[C@@H]1C(=O)N[C@H](Cc2ccccc2)C(=O)N2CCC[C@H]2C(=O)N[C@H](CC(C)C)C(=O)N[C@@H](C(C)C)C(=O)O[C@@H]1C)C(C)C`, the IC50 came out at 48 µM in the test with HeLa [3] and 19 µM in the test with HL-60 [5]. Further, in the test with HL-60 [4], the outcome was inactive.

With `CC(C)C[C@H](NC(=O)[C@@H](CO)NC(=O)C[C@H](O)CCCC[C@H](O)C(C)C)C(=O)N1CCC[C@H]1C(=O)N[C@H](C)C(=O)N[C@@H]1C(=O)N[C@H](Cc2ccccc2)C(=O)N2CCC[C@H]2C(=O)N[C@H](CC(C)C)C(=O)N[C@@H](C(C)C)C(=O)O[C@@H]1C`, the outcome in the test on HL-60 [6], in the test on HL-60 [4] and with HL-60 [8] was Active. Moreover, the “growth inhibition (GI)” value in the test on HeLa [7] and in the test with HL-60 [9] was “inactive” in each case.
